What was measured:
HCT-116 = experiment: MTT cytotoxicity assay, HCT-116; type: cell-based; conditions: Homo sapiens, HCT-116, 72 h, read-out: IC50 HCT-116 Colon
In short: (§1)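 Cells grown as monolayers in DMEM with 4.5 g glucose, 10% FBS and 1% penicillin/streptomycin. Seeded cells exposed for 72 h to several concentrations of test compound (0.1–100 μM), then given MTT for 4 h. Formazan dissolved in DMSO; absorbance read at 570 nm. IC50 taken as the mean of three independent experiments in triplicate; 100 μM cut-off.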

HEK293/pcDNA3.1 = experiment: MTT cytotoxicity assay, HEK293/pcDNA3.1; type: cell-based, human; conditions: for IC50: Homo sapiens, HEK293, 72 h, read-out: IC50 HEK293/pcDNA.3.1 Normal; for significant cytotoxicity in human embryonic kidney cells: at a concentration of less than 50 μM
In short: as §1

[1] = tested on: mouse fibroblast (NIH/3T3); experiment: MTT cytotoxicity assay, NIH/3T3; type: cell-based; conditions: NIH3T3, 72 h, read-out: IC50 3T3 Normal
In short: as §1

HT-29 cancer cells = experiment: MTT cytotoxicity assay, HT-29; type: cell-based; conditions: Homo sapiens, HT-29, 72 h, read-out: IC50 HT-29 Colon
In short: as §1

DU-145 cells = experiment: MTT cytotoxicity assay, DU-145; type: cell-based; conditions: Homo sapiens, DU-145, 72 h, read-out: IC50 DU-145 Prostate
In short: as §1

A2780 cells [2] = experiment: Nuclear condensation-based apoptosis assay; type: cell-based; conditions: 5, 10, or 20 μM at 24 and 48 h
A2780 cells [3] = experiment: Colony formation assay; type: cell-based; conditions: 10 or 20 μM, incubated 24 hrs, colonies over 2 weeks
In short: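 A2780 cells exposed to vehicle (0 μM) or test compound (10 or 20 μM) for 24 h, then reseeded at very low density in six-well plates and grown 2 weeks. Colonies fixed, stained and counted under a microscope; colony formation rate calculated. Repeated independently in triplicate.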

A2780 cells [4] = experiment: Annexin V based apoptosis assay; type: cell-based; conditions: 24 h; for Q1 (flow cytometry quadrant): control Q1 94.1%; for Q2 (flow cytometry quadrant, apoptosis): control Q2 5.87 %

Compound | IC50 (HCT-116) [µM] | IC50 (HEK293/pcDNA3.1) [µM] | IC50 [1] [µM] | IC50 (HT-29 cancer cells) [µM] | IC50 (DU-145 cells) [µM] | significant cytotoxicity in human embryonic kidney cells (HEK293/pcDNA3.1) | nuclear morphology of A2780 cells (DAPI staining) (A2780 cells [2]) | colony formation of A2780 cells (A2780 cells [3]) | Q1 (flow cytometry quadrant) (A2780 cells [4]; 10 μM) [%] | Q2 (flow cytometry quadrant, apoptosis) (A2780 cells [4]; 10 μM) [%] | Q1 (flow cytometry quadrant) (A2780 cells [4]; 20 μM) [%] | Q2 (flow cytometry quadrant, apoptosis) (A2780 cells [4]; 20 μM) [%]
O=C1Nc2ccccc2C1=Cc1cc2ccccc2nc1Cl [LM01, 3-((2-chloroquinolin-3-yl)methylene)indolin-2-one] | > 100 | 64.5 | > 100 | > 100 | 77.5 | – | – | – | – | – | – | –
Cc1ccc2nc(Cl)c(C=C3C(=O)Nc4ccccc43)cc2c1 [LM02, 3-((2-chloro-6-methylquinolin-3-yl)methylene)indolin-2-one] | 52.1 | 73.4 | > 100 | > 100 | > 100 | – | – | – | – | – | – | –
Cc1cc2cc(C=C3C(=O)Nc4ccccc43)c(Cl)nc2cc1C [LM03, 3-((2-chloro-6,7-dimethylquinolin-3-yl)methylene)indolin-2-one] | > 100 | 97.4 | > 100 | > 100 | > 100 | – | – | – | – | – | – | –
COc1ccc2nc(Cl)c(C=C3C(=O)Nc4ccccc43)cc2c1 [LM04, 3-((2-chloro-6-methoxyquinolin-3-yl)methylene)indolin-2-one] | 60.9 | 39.9 | > 100 | > 100 | 47.2 | produced significant cytotoxicity | – | – | – | – | – | –
COc1ccc2cc(C=C3C(=O)Nc4ccccc43)c(Cl)nc2c1 [LM05, 3-((2-chloro-7-methoxyquinolin-3-yl)methylene)indolin-2-one] | 56.2 | > 100 | > 100 | > 100 | > 100 | – | – | – | – | – | – | –
COc1cc2cc(C=C3C(=O)Nc4ccccc43)c(Cl)nc2cc1OC [LM06, 3-((2-chloro-6,7-dimethoxyquinolin-3-yl)methylene)indolin-2-one] | 75 | > 100 | > 100 | > 100 | > 100 | – | – | – | – | – | – | –
COc1cccc2cc(C=C3C(=O)Nc4ccccc43)c(Cl)nc12 [LM07, 3-((2-chloro-8-methoxyquinolin-3-yl)methylene)indolin-2-one] | > 100 | 80.8 | > 100 | > 100 | 11 | – | – | – | – | – | – | –
O=C1Nc2ccccc2C1=Cc1cc2cc(Cl)ccc2nc1Cl [LM08, 3-((2,6-dichloroquinolin-3-yl)methylene)indolin-2-one] | 77.8 | 64.3 | > 100 | > 100 | 91.2 | – | nuclear condensation | significantly inhibited | 64.8 | 34.6 | 61.5 | 36.9
O=C1Nc2ccccc2C1=Cc1cc2ccc(Cl)cc2nc1Cl [LM09, 3-((2,7-dichloroquinolin-3-yl)methylene)indolin-2-one] | 75.2 | 63.2 | > 100 | > 100 | 54.9 | – | – | – | – | – | – | –
O=C1Nc2ccccc2C1=Cc1cc2cc(Br)ccc2nc1Cl [LM10, 3-((6-bromo-2-chloroquinolin-3-yl)methylene)indolin-2-one] | 41.3 | 50.5 | > 100 | > 100 | > 100 | produced significant cytotoxicity | – | – | – | – | – | –
O=C1Nc2ccccc2C1=Cc1cc2ccc3ccccc3c2nc1Cl [LM11, 3-((2-chlorobenzo[h]quinolin-3-yl)methylene)indolin-2-one] | > 100 | 75.3 | > 100 | > 100 | 95.7 | – | – | – | – | – | – | –
